# Source: ChEMBL document CHEMBL4689842, “EUbOPEN Chemogenomics Library wave 1” (2021)
# Tested on: U2OS
# Assay: Multiplex assay against U2OS
# Format: toxicity, cell-based
# Settings: human
# Procedure, shortened: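 Hoechst33342, BioTracker Green Microtubule Cytoskeleton Dye, MitoTracker Red and Annexin V Alexa Fluor 680 were added to live cells at seeding, and imaging on a CQ1 microscope at 37°C and 5% CO2 followed compound addition. Gating by CellPathfinder machine learning separated cells into Hoechst high-intensity objects or normal cells, then normal cells into healthy, pyknosed or fragmented nuclei, then pyknosed cells into mitotic or apoptotic. Per cents of healthy-nucleus cells are reported for the tubulin, mitochondrial-mass and membrane-permeability phenotypes.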
# [1] = 12 h, 1 µM, compound concentration 1 uM, replicate 1
# [2] = 12 h, 1 µM, compound concentration 1 uM, replicate 2
# [3] = 12 h, 10 µM, compound concentration 10 uM, replicate 1
# [4] = 12 h, 10 µM, compound concentration 10 uM, replicate 2
# [5] = 24 h, 1 µM, compound concentration 1 uM, replicate 1
# [6] = 24 h, 1 µM, compound concentration 1 uM, replicate 2
# [7] = 24 h, 10 µM, compound concentration 10 uM, replicate 1
# [8] = 24 h, 10 µM, compound concentration 10 uM, replicate 2
smiles,measurement,setting,value
Cc1nc(Nc2n[nH]c3c2CN(C(=O)N[C@H](CN(C)C)c2ccccc2)C3(C)C)c2sccc2n1 [PF-03758309],Population Apoptotic (%),[1],47%
same,Population Fragmented Nuclei (%),[1],9%
same,Population Healthy Nuclei (%),[1],79%
same,Population Hoechst High Intensity Objects (%),[1],2%
same,Population Membrane Permeable-Phenotype (%),[1],9%
same,Population Mitochondria Different-Phenotype (%),[1],21%
same,Population Mitotic Cells (%),[1],52%
same,Population Normal (%),[1],97%
same,Population Pyknosed Nuclei (%),[1],11%
same,Population Tubulin-Different-Phenotype (%),[1],21%
same,Total Cell Count,[1],234
same,Population Apoptotic (%),[2],20%
same,Population Fragmented Nuclei (%),[2],10%
same,Population Healthy Nuclei (%),[2],78%
same,Population Hoechst High Intensity Objects (%),[2],15%
same,Population Membrane Permeable-Phenotype (%),[2],5%
same,Population Mitochondria Different-Phenotype (%),[2],18%
same,Population Mitotic Cells (%),[2],80%
same,Population Normal (%),[2],84%
same,Population Pyknosed Nuclei (%),[2],10%
same,Population Tubulin-Different-Phenotype (%),[2],24%
same,Total Cell Count,[2],118
same,Population Apoptotic (%),[3],53%
same,Population Fragmented Nuclei (%),[3],16%
same,Population Healthy Nuclei (%),[3],54%
same,Population Hoechst High Intensity Objects (%),[3],3%
same,Population Membrane Permeable-Phenotype (%),[3],18%
same,Population Mitochondria Different-Phenotype (%),[3],37%
same,Population Mitotic Cells (%),[3],46%
same,Population Normal (%),[3],97%
same,Population Pyknosed Nuclei (%),[3],28%
same,Population Tubulin-Different-Phenotype (%),[3],75%
same,Total Cell Count,[3],173
same,Population Apoptotic (%),[4],75%
same,Population Fragmented Nuclei (%),[4],20%
same,Population Healthy Nuclei (%),[4],63%
same,Population Hoechst High Intensity Objects (%),[4],18%
same,Population Membrane Permeable-Phenotype (%),[4],12%
same,Population Mitochondria Different-Phenotype (%),[4],59%
same,Population Mitotic Cells (%),[4],25%
same,Population Normal (%),[4],81%
same,Population Pyknosed Nuclei (%),[4],16%
same,Population Tubulin-Different-Phenotype (%),[4],85%
same,Total Cell Count,[4],112
same,Population Apoptotic (%),[5],58%
same,Population Fragmented Nuclei (%),[5],11%
same,Population Healthy Nuclei (%),[5],80%
same,Population Hoechst High Intensity Objects (%),[5],3%
same,Population Membrane Permeable-Phenotype (%),[5],17%
same,Population Mitochondria Different-Phenotype (%),[5],19%
same,Population Mitotic Cells (%),[5],41%
same,Population Normal (%),[5],96%
same,Population Pyknosed Nuclei (%),[5],8%
same,Population Tubulin-Different-Phenotype (%),[5],25%
same,Total Cell Count,[5],292
same,Population Apoptotic (%),[6],38%
same,Population Fragmented Nuclei (%),[6],16%
same,Population Healthy Nuclei (%),[6],71%
same,Population Hoechst High Intensity Objects (%),[6],13%
same,Population Membrane Permeable-Phenotype (%),[6],12%
same,Population Mitochondria Different-Phenotype (%),[6],29%
same,Population Mitotic Cells (%),[6],61%
same,Population Normal (%),[6],86%
same,Population Pyknosed Nuclei (%),[6],12%
same,Population Tubulin-Different-Phenotype (%),[6],33%
same,Total Cell Count,[6],121
same,Population Apoptotic (%),[7],78%
same,Population Fragmented Nuclei (%),[7],25%
same,Population Healthy Nuclei (%),[7],38%
same,Population Hoechst High Intensity Objects (%),[7],12%
same,Population Membrane Permeable-Phenotype (%),[7],44%
same,Population Mitochondria Different-Phenotype (%),[7],64%
same,Population Mitotic Cells (%),[7],21%
same,Population Normal (%),[7],88%
same,Population Pyknosed Nuclei (%),[7],36%
same,Population Tubulin-Different-Phenotype (%),[7],88%
same,Total Cell Count,[7],202
same,Population Apoptotic (%),[8],85%
same,Population Fragmented Nuclei (%),[8],19%
same,Population Healthy Nuclei (%),[8],50%
same,Population Hoechst High Intensity Objects (%),[8],25%
same,Population Membrane Permeable-Phenotype (%),[8],38%
same,Population Mitochondria Different-Phenotype (%),[8],82%
same,Population Mitotic Cells (%),[8],14%
same,Population Normal (%),[8],74%
same,Population Pyknosed Nuclei (%),[8],30%
same,Population Tubulin-Different-Phenotype (%),[8],82%
same,Total Cell Count,[8],121
